{"source": "ChEMBL document CHEMBL5678806", "about": "“NMS-P937, an orally available, specific small-molecule polo-like kinase 1 inhibitor with antitumor activity in solid and hematologic malignancies” (Mol Cancer Ther, 2012)", "key": {"[1]": {"molecular_target": "Cyclin-dependent kinase 4/cyclin D1 (Homo sapiens, UniProt P11802)", "sequence (P11802 whole entry)": "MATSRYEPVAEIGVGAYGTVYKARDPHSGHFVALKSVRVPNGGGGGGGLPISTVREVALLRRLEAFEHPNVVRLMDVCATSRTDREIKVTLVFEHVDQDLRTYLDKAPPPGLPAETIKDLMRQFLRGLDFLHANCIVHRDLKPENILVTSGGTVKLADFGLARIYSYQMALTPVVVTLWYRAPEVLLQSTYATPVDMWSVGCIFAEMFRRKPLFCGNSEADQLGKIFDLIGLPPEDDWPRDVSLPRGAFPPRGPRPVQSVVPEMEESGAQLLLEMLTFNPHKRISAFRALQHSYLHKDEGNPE", "sequence (P24385 whole entry, further chain)": "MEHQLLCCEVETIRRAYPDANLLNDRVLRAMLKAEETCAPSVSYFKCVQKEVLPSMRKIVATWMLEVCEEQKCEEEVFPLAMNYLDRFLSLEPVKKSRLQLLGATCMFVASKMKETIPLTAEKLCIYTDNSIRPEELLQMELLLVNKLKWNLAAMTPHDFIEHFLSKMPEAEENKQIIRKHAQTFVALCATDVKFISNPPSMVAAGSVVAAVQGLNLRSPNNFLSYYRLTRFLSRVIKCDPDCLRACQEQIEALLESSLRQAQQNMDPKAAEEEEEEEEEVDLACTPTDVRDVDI", "assay": "Inhibition of CDK4/CycD1 (unknown origin) in presence of [gamma-33P]ATP", "type": "protein-complex assay"}, "Insulin receptor": {"molecular_target": "Insulin receptor (Homo sapiens, UniProt P06213)", "assay": "Inhibition of IR (unknown origin) in presence of [gamma-33P]ATP"}, "[2]": {"molecular_target": "Serine/threonine-protein kinase NIM1 (Homo sapiens, UniProt Q8IY84)", "sequence (Q8IY84 whole entry)": "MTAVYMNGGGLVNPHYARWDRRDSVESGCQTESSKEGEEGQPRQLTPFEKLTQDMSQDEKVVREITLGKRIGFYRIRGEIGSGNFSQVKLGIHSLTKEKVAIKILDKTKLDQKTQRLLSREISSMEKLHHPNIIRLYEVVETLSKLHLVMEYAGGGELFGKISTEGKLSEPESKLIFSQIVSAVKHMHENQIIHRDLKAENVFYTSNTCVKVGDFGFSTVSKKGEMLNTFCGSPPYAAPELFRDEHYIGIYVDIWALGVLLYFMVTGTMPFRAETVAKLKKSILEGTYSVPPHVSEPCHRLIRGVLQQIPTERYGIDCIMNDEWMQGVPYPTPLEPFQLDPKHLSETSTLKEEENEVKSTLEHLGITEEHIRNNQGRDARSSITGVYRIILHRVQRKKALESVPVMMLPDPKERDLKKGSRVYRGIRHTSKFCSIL", "assay": "Inhibition of NIM1 (unknown origin) in presence of [gamma-33P]ATP"}, "[3]": {"molecular_target": "Eukaryotic translation initiation factor 2-alpha kinase 3 (Homo sapiens, UniProt Q9NZJ5)", "sequence (Q9NZJ5 whole entry)": "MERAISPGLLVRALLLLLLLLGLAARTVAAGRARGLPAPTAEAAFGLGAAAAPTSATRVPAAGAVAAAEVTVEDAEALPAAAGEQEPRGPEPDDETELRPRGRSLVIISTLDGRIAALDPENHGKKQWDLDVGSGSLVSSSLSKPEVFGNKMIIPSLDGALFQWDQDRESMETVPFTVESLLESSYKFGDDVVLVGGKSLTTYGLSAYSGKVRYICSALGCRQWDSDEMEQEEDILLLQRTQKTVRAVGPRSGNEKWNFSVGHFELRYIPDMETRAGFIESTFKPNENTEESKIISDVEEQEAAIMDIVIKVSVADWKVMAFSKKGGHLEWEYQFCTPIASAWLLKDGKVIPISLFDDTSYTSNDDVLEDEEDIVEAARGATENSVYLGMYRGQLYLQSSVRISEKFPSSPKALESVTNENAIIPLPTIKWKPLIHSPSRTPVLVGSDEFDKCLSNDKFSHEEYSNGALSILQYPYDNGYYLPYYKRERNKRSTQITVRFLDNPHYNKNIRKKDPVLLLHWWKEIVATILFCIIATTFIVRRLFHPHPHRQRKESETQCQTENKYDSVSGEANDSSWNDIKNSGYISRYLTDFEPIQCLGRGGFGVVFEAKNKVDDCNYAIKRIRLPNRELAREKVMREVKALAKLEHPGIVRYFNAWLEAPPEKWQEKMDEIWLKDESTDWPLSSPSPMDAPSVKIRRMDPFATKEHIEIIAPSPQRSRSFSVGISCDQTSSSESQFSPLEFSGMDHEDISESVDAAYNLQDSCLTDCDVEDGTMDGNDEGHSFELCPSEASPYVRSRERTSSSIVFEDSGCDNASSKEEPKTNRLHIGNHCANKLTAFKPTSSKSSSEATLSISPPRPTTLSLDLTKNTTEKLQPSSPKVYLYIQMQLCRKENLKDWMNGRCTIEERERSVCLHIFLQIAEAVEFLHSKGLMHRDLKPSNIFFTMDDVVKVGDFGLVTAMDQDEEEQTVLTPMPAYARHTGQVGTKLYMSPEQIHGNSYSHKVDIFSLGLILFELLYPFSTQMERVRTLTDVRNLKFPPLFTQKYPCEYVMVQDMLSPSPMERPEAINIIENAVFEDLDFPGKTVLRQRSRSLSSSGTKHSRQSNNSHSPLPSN", "assay": "Inhibition of PERK (unknown origin) in presence of [gamma-33P]ATP"}, "[4]": {"molecular_target": "Ephrin type-B receptor 1 (Homo sapiens) (UniProt P54762)", "assay": "Inhibition of N-terminal 6His-tagged recombinant human EphB1 (564 to end residues) expressed in baculovirus infected Sf21 cells assessed as residual activity at 0.1 uM relative to control"}, "[5]": {"molecular_target": "Tyrosine-protein kinase Fgr (Homo sapiens) (UniProt P09769)", "sequence (P09769 2-529 limits assumed)": "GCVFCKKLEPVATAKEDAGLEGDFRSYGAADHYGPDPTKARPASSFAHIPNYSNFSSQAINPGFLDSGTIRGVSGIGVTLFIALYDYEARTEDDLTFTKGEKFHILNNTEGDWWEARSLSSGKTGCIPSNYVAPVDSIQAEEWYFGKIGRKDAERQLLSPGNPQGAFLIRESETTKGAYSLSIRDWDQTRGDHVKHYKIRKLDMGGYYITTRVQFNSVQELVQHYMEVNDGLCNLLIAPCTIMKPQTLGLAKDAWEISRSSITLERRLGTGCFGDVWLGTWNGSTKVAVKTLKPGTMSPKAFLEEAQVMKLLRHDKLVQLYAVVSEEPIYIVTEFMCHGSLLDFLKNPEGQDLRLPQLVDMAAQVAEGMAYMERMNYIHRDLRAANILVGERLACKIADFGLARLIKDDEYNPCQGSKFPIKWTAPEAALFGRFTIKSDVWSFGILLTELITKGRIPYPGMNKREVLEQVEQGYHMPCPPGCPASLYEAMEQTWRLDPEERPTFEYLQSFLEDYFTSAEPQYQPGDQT", "assay": "Inhibition of N-terminal His6-tagged recombinant human Fgr (2 to end residues) expressed in baculovirus infected Sf21 cells assessed as residual activity at 0.1 uM relative to control"}, "[6]": {"molecular_target": "Mitogen-activated protein kinase kinase kinase 9 (Homo sapiens) (UniProt P80192)", "assay": "Inhibition of N-terminal 6His-tagged recombinant human MLK1 (134 to 414 residues) expressed in baculovirus infected Sf21 cells assessed as residual activity at 0.1 uM relative to control"}, "[7]": {"molecular_target": "SRSF protein kinase 3 (Homo sapiens) (UniProt Q9UPE1)", "sequence (Q9UPE1 whole entry)": "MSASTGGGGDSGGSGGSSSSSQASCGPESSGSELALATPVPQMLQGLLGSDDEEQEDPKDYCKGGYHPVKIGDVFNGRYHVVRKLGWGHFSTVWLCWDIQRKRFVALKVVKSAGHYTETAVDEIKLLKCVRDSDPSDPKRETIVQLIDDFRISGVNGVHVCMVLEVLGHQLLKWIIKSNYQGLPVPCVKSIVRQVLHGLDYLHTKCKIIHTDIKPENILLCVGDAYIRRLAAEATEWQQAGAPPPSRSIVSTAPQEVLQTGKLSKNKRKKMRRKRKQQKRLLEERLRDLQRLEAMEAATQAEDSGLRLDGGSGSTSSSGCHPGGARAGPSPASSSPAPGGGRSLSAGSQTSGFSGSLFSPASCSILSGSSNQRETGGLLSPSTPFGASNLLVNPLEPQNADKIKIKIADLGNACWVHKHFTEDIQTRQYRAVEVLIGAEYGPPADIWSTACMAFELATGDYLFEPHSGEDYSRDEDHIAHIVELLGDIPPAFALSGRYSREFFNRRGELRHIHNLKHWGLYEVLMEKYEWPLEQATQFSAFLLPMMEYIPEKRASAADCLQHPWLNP", "assay": "Inhibition of N-terminal 6His-tagged recombinant human full-length MSSK1 expressed in baculovirus infected Sf21 cells assessed as residual activity at 0.1 uM relative to control"}, "[8]": {"molecular_target": "Ribosomal protein S6 kinase alpha-1 (Rattus norvegicus) (UniProt Q63531)", "sequence (Q63531 whole entry)": "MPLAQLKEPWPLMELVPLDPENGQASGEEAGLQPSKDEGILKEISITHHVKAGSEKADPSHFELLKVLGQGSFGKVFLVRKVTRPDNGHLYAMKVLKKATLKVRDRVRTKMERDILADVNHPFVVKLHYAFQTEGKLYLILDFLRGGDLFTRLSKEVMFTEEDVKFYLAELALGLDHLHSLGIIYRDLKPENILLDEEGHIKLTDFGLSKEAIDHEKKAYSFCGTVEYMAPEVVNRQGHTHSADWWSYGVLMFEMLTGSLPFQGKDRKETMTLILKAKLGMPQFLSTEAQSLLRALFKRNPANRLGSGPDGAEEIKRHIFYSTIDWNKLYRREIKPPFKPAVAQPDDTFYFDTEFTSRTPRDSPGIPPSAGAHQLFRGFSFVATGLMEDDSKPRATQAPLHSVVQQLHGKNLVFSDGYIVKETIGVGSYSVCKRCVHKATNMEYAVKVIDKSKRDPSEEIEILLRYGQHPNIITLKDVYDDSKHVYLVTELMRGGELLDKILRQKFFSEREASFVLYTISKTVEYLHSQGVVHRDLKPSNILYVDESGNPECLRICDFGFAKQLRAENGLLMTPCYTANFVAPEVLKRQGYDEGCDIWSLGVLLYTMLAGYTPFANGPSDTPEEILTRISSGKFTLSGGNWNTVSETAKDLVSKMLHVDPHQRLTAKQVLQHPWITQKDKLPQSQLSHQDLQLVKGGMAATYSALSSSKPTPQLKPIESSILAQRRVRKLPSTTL", "assay": "Inhibition of N-terminal His6 and HA (YPYDV PDYA) tagged recombinant full-length (1 to end residues) rat Rsk1 expressed in baculovirus infected Sf21 cells assessed as residual activity at 0.1 uM relative to control"}, "[9]": {"molecular_target": "Dual specificity mitogen-activated protein kinase kinase 7 (Homo sapiens) (UniProt O14733)", "sequence (O14733 whole entry)": "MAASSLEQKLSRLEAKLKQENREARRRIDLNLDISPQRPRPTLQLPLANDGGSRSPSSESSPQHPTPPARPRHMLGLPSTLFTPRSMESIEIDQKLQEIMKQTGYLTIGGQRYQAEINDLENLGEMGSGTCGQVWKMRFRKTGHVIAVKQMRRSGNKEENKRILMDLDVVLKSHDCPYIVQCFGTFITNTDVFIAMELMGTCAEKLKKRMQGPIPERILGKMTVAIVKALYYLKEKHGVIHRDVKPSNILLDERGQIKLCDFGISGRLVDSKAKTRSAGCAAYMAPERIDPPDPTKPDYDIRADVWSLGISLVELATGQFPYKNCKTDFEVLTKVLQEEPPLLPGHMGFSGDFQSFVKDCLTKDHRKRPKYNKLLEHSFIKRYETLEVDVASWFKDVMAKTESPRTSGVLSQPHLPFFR", "assay": "Inhibition of N-terminal GST-tagged recombinant human MKK7beta (2 to end residues) expressed in E. coli assessed as residual activity at 1 uM relative to control"}, "[10]": {"molecular_target": "RAC-alpha serine/threonine-protein kinase (Homo sapiens, UniProt P31749)", "sequence (P31749 whole entry)": "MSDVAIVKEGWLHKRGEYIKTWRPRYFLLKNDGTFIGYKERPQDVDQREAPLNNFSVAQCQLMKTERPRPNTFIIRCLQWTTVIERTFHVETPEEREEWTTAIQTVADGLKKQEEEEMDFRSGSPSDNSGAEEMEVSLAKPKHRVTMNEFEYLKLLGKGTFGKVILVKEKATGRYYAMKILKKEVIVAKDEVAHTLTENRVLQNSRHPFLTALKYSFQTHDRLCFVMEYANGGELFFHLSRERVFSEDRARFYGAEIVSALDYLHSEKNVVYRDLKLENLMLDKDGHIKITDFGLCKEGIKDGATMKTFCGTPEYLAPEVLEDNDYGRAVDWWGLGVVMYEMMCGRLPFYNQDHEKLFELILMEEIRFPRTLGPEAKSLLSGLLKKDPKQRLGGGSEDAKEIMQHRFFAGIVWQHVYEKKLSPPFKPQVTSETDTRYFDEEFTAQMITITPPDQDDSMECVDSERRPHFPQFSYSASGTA", "assay": "Inhibition of N-terminal His6 tagged recombinant full-length human PKBalpha expressed in baculovirus infected Sf21 cells assessed as residual activity at 1 uM relative to control"}, "[11]": {"molecular_target": "Serine/threonine-protein kinase ULK3 (Homo sapiens) (UniProt Q6PHR2)", "assay": "Inhibition of N-terminal 6His-tagged recombinant human full-length ULK3 expressed in baculovirus infected Sf21 cells assessed as residual activity at 1 uM relative to control"}, "HDQ-P1": {"test_system": "HDQ-P1", "assay": "Antiproliferative activity against human HDQ-P1 cells assessed as inhibition of cell growth incubated for 72 hrs by cell-titer glo assay", "type": "functional, cell-based", "conditions": "HDQ-P1, 72 h", "summary_of_the_method": "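Cells seeded at 10,000–30,000/cm² (adherent) in medium with 10% fetal calf serum; after 24 h treated in duplicate with serial dilutions for 72 h. Viable cell number read by CellTiter-Glo luminescence. IC50 from sigmoidal curve fit; at least two independent experiments.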"}, "NCI-H1437": {"test_system": "NCI-H1437", "assay": "Antiproliferative activity against human NCI-H1437 cells assessed as inhibition of cell growth incubated for 72 hrs by cell-titer glo assay", "type": "functional, cell-based", "conditions": "NCI-H1437, 72 h", "summary_of_the_method": "(§1)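 Cells from ATCC or ECACC, kept in supplier-recommended medium with 1% penicillin-streptomycin at 37°C, 5% CO₂. Seeded at 10,000–30,000/cm² (adherent) or 100,000/mL (nonadherent) in medium with 10% fetal calf serum. Dosed after 24 h in duplicate with serial dilutions. Viable cells read by CellTiter-Glo 72 h later. IC50 from sigmoidal fit. At least two independent experiments.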"}, "SK-LU-1": {"test_system": "SK-LU-1", "assay": "Antiproliferative activity against human SK-LU-1 cells assessed as inhibition of cell growth incubated for 72 hrs by cell-titer glo assay", "type": "functional, cell-based", "conditions": "SK-LU-1, 72 h"}, "[12]": {"assay": "Antiproliferative activity against human LUDLU-1 cells assessed as inhibition of cell growth incubated for 72 hrs by cell-titer glo assay", "type": "functional, cell-based", "conditions": "LUDLU-1, 72 h", "summary_of_the_method": "(§2)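 Cells seeded at 10,000–30,000/cm² (adherent) or 100,000/mL (nonadherent) in medium with 10% fetal calf serum; after 24 h, treated in duplicate with serial dilutions for 72 h. Viable cell number read by CellTiter-Glo luminescence; IC50 from sigmoidal fit; at least two independent experiments.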"}, "A2780 [13]": {"test_system": "A2780", "assay": "Antiproliferative activity against human A2780 cells assessed as inhibition of cell growth incubated for 72 hrs by cell-titer glo assay", "type": "functional, cell-based", "conditions": "A2780, 72 h", "summary_of_the_method": "(§3)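 Cells seeded 10,000–30,000/cm² (adherent) or 100,000/mL (suspension) in medium with 10% fetal calf serum; after 24 h treated in duplicate with serial dilutions for 72 h. Viable cells read by CellTiter-Glo luminescence; IC50 from sigmoidal fit; at least two independent experiments.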"}, "CAPAN-1": {"test_system": "CAPAN-1", "assay": "Antiproliferative activity against human CAPAN-1 cells assessed as inhibition of cell growth incubated for 72 hrs by cell-titer glo assay", "type": "functional, cell-based", "conditions": "CAPAN-1, 72 h", "summary_of_the_method": "as §3"}, "RERF-LC-AI": {"test_system": "RERF-LC-AI", "assay": "Antiproliferative activity against human RERF-LC-AI cells assessed as inhibition of cell growth incubated for 72 hrs by cell-titer glo assay", "type": "functional, cell-based", "summary_of_the_method": "as §1"}, "Jurkat": {"test_system": "Jurkat", "assay": "Antiproliferative activity against human Jurkat cells assessed as inhibition of cell growth incubated for 72 hrs by cell-titer glo assay", "type": "functional, cell-based", "summary_of_the_method": "as §2"}, "697": {"test_system": "697", "assay": "Antiproliferative activity against human 697 cells assessed as inhibition of cell growth incubated for 72 hrs by cell-titer glo assay", "type": "functional, cell-based", "conditions": "Homo sapiens, 697, 72 h", "summary_of_the_method": "as §3"}, "U-266": {"test_system": "U-266", "assay": "Antiproliferative activity against human U-266 cells assessed as inhibition of cell growth incubated for 72 hrs by cell-titer glo assay", "type": "functional, cell-based", "conditions": "U-266, 72 h"}, "NCI-H929": {"test_system": "NCI-H929", "assay": "Antiproliferative activity against human NCI-H929 cells assessed as inhibition of cell growth incubated for 72 hrs by cell-titer glo assay", "type": "functional, cell-based", "conditions": "NCI-H929, 72 h", "summary_of_the_method": "as §1"}, "SET-2": {"test_system": "SET-2", "assay": "Antiproliferative activity against human SET2 cells assessed as inhibition of cell growth incubated for 72 hrs by cell-titer glo assay", "type": "functional, cell-based", "conditions": "SET-2, 72 h", "summary_of_the_method": "as §1"}, "NHDF [14]": {"test_system": "NHDF", "assay": "Induction of DNA damage in human NHDF cells assessed as H2AX phosphorylation at 0.5 to 1 uM incubated for 8 hrs by Western blotting analysis", "type": "toxicity, cell-based", "conditions": "dose 0.5-1 µM"}, "[15]": {"assay": "Clearance in Beagle dog at 5 mg/kg, iv by LC-MS analysis", "type": "ADME, organism-based, Canis lupus familiaris", "conditions": "in vivo"}, "NHDF [16]": {"test_system": "NHDF", "assay": "Cytotoxicity against human NHDF cells assessed as reduction in cell number at 0.5 to 1 uM incubated for 8 hrs followed by compound washout and measured after 24 to 48 hrs by cell titer glow assay", "type": "toxicity, cell-based", "conditions": "dose 0.5-1 µM"}, "A2780 [17]": {"test_system": "A2780", "assay": "Antiproliferative activity against human A2780 cells assessed as reduction in cell number at 0.5 to 1 uM incubated for 8 hrs followed by compound washout and measured after 24 to 48 hrs by cell titer glow assay", "type": "functional, cell-based", "conditions": "dose 0.5-1 µM", "summary_of_the_method": "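A2780 cells exposed to 0.5 or 1 μmol/L for 8 hours, then compound withdrawn; cells replated and grown 24 and 48 hours in drug-free medium before assessing cell growth.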"}}, "note": "The source made the active and inactive calls. The rule behind the calls is not given here.", "data": [{"smiles": "CN1CCN(c2ccc(OC(F)(F)F)c(Nc3ncc4c(n3)-c3c(c(C(N)=O)nn3CCO)CC4)c2)CC1", "note": "[ONVANSERTIB]", "values": [{"measurement": "IC50", "setting": "[1]", "value": "> 10000", "unit": "nM"}, {"measurement": "IC50", "setting": "Insulin receptor", "value": "> 10000", "unit": "nM"}, {"measurement": "IC50", "setting": "[2]", "value": "> 10000", "unit": "nM"}, {"measurement": "IC50", "setting": "[3]", "value": "> 10000", "unit": "nM"}, {"measurement": "Activity", "setting": "[4]", "value": 69, "unit": "%"}, {"measurement": "Activity", "setting": "[5]", "value": 93, "unit": "%"}, {"measurement": "Activity", "setting": "[6]", "value": 93, "unit": "%"}, {"measurement": "Activity", "setting": "[7]", "value": 87, "unit": "%"}, {"measurement": "Activity", "setting": "[8]", "value": 113, "unit": "%"}, {"measurement": "Activity", "setting": "[9]", "value": 80, "unit": "%"}, {"measurement": "Activity", "setting": "[10]", "value": 88, "unit": "%"}, {"measurement": "Activity", "setting": "[11]", "value": 127, "unit": "%"}, {"measurement": "IC50", "setting": "HDQ-P1", "value": 51, "unit": "nM"}, {"measurement": "IC50", "setting": "NCI-H1437", "value": 39, "unit": "nM"}, {"measurement": "IC50", "setting": "SK-LU-1", "value": 443, "unit": "nM"}, {"measurement": "IC50", "setting": "[12]", "value": 32, "unit": "nM"}, {"measurement": "IC50", "setting": "A2780 [13]", "value": 40, "unit": "nM"}, {"measurement": "IC50", "setting": "CAPAN-1", "value": 237, "unit": "nM"}, {"measurement": "IC50", "setting": "RERF-LC-AI", "value": 90, "unit": "nM"}, {"measurement": "IC50", "setting": "Jurkat", "value": 48, "unit": "nM"}, {"measurement": "IC50", "setting": "697", "value": 26, "unit": "nM"}, {"measurement": "IC50", "setting": "U-266", "value": 40, "unit": "nM"}, {"measurement": "IC50", "setting": "NCI-H929", "value": 63, "unit": "nM"}, {"measurement": "IC50", "setting": "SET-2", "value": 145, "unit": "nM"}, {"measurement": "Activity", "setting": "NHDF [14]", "value": "Toxic"}, {"measurement": "clearance", "setting": "[15]", "value": 43.8, "unit": "mL/min/kg"}, {"measurement": "Activity", "setting": "NHDF [16]", "value": "Toxic"}, {"measurement": "Activity", "setting": "A2780 [17]", "value": "Active"}]}]}
